Source: ChEMBL document CHEMBL1139624, “Synthesis and evaluation of isatin derivatives as effective SARS coronavirus 3CL protease inhibitors” (Bioorg Med Chem Lett, 2005)

target: Replicase polyprotein 1a (Severe acute respiratory syndrome-related coronavirus) (UniProt P0C6U8); assay: In vitro percent inhibition against SARS coronavirus main protease (SARS CoV 3C-like protease); settings: concentration not given here
How it was run: (§1)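 FRET assay with 50 nM 3CLpro preincubated 10 min at room temperature with inhibitor at 20 μM in pH 7.5 Tris–HCl/NaCl/EDTA/DTT/β-ME buffer. Percent inhibition was taken from the initial velocity.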

SMILES	inhibition
O=C1C(=O)N(Cc2cc3ccccc3o2)c2ccc(I)cc21	13%

target: T1, Replicase polyprotein 1a (Severe acute respiratory syndrome-related coronavirus, UniProt P0C6U8); assay: In vitro inhibitory concentration against SARS coronavirus main protease (SARS CoV 3C-like protease) at 20 uM; settings: not given; how it was run: as §1

SMILES	IC50
O=C1C(=O)N(CC2COc3ccccc3O2)c2ccc(I)cc21 (stereo not given)	13.5 µM

target: T1, Replicase polyprotein 1a; assay: In vitro inhibitory concentration SARS coronavirus main protease (SARS CoV 3C-like protease); settings: not given

SMILES	IC50
O=C1C(=O)N(Cc2cc3ccccc3s2)c2c(Br)cccc21	0.98 µM

test system: not listed separately; assay: In vitro inhibitory concentration against Papain (cysteine protease); set-up: species or system Carica papaya; settings: not given

SMILES	IC50
O=C1C(=O)N(Cc2cc3ccccc3s2)c2c(Br)cccc21	103 µM
O=C1C(=O)N(Cc2cc3ccccc3s2)c2ccc(I)cc21	87.2 µM

test system: not listed separately; assay: In vitro inhibitory concentration against Trypsin (serine protease); settings: not given
How it was run: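 Trypsin counter-screen run with 9 nM enzyme and 200 μM substrate.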

SMILES	IC50
O=C1C(=O)N(Cc2cc3ccccc3s2)c2c(Br)cccc21	362 µM
O=C1C(=O)N(Cc2cc3ccccc3s2)c2ccc(I)cc21	243 µM

target: Replicase polyprotein 1a (Severe acute respiratory syndrome-related coronavirus) (UniProt P0C6U8); assay: In vitro percent inhibition against SARS coronavirus main protease (SARS CoV 3C-like protease) at 20 uM; settings: not given; how it was run: as §1

SMILES	inhibition
Cc1cc2c(c([N+](=O)[O-])c1)N(Cc1cc3ccccc3s1)C(=O)C2=O	39%
O=C(NC1CCCCC1)c1ccc(CN2C(=O)C(=O)c3cc(I)ccc32)s1	36%
O=C1C(=O)N(Cc2cc3ccccc3o2)c2ccc([N+](=O)[O-])cc21	24%
O=C1C(=O)N(Cc2cc3ccccc3s2)c2c(Cl)ccc(Cl)c21	46%
COc1ccc2c(c1)C(=O)C(=O)N2Cc1cc2ccccc2s1	27%
Cc1cc2c(c([N+](=O)[O-])c1)N(CC(=O)c1cc3ccccc3s1)C(=O)C2=O	40%
O=C(Nc1ccc(F)cc1F)c1ccc(CN2C(=O)C(=O)c3cc(I)ccc32)s1	32%
Nc1cccc2c1N(Cc1cc3ccccc3s1)C(=O)C2=O	31%
CC(C)NC(=O)c1ccc(CN2C(=O)C(=O)c3cc(I)ccc32)s1	47%
Nc1ccc2c(c1)C(=O)C(=O)N2CC(=O)c1cc2ccccc2s1	40%
Cc1noc(C)c1CN1C(=O)C(=O)c2cc(C(N)=O)ccc21	25%
COc1ccc2c(c1)C(=O)C(=O)N2Cc1cc2ccccc2o1	13%
O=C(Nc1ccc(F)cc1)c1ccc(CN2C(=O)C(=O)c3cc(I)ccc32)s1	46%

target: T1, Replicase polyprotein 1a; assay: In vitro inhibitory concentration against SARS coronavirus main protease (SARS CoV 3C-like protease); settings: not given

SMILES	IC50
Cc1noc(C)c1CN1C(=O)C(=O)c2cc(C#N)ccc21	7.2 µM
O=C1C(=O)N(Cc2cc3ccccc3s2)c2ccccc21	13.1 µM
O=C1C(=O)N(Cc2cc3ccccc3s2)c2c1cccc2[N+](=O)[O-]	2 µM
O=C1C(=O)N(Cc2cc3ccccc3s2)c2ccc(F)cc21	4.82 µM
O=C(Nc1ccc(Cl)cc1)c1ccc(CN2C(=O)C(=O)c3cc(I)ccc32)s1	12.6 µM
O=C1C(=O)N(Cc2ccc(F)cc2Cl)c2ccc(I)cc21	9.4 µM
O=C1C(=O)N(Cc2cc3ccccc3s2)c2cccc(Cl)c21	11.2 µM
O=C1C(=O)N(Cc2ccc(C(=O)N3CCCCC3)s2)c2ccc(I)cc21	17.5 µM
O=C1C(=O)N(Cc2cc3ccccc3s2)c2ccc(I)cc21	0.95 µM
O=C1C(=O)N(C/C=C/c2cc3ccccc3s2)c2ccc(I)cc21	23.5 µM
